Source: ChEMBL document CHEMBL1152796, “Azole antimicrobial pharmacophore-based tetrazoles: synthesis and biological evaluation as potential antimicrobial and anticonvulsant agents” (Bioorg Med Chem, 2009)
≈ marks a conversion by molar mass, not a printed value. Calls of active or inactive are those of the source. The rule behind the calls is not given here.

Columns and labels:
Mus musculus [1] = assay: Anticonvulsant activity in Wister albino mouse assessed as protection against maximal electroshock-induced seizures at 100 mg/kg, ip administered 30 mins before metrazole challenge measured after 30 mins; assay type: functional; details: route intraperitoneal
Mus musculus [2] = assay: Anticonvulsant activity in Wister albino mouse assessed as protection against subcutaneous metrazole-induced seizures at 100 mg/kg, ip administered 30 mins before metrazole challenge measured after 30 mins; assay type: functional; details: route intraperitoneal
Summary of the method: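 Wistar albino mice, either sex, 25–30 g, 3 months old, in groups of six. Compounds in DMSO were given ip at 30, 100 or 300 mg/kg; vehicle-only controls. After 30 min, metrazole 100 mg/kg in DMSO was injected sc at the posterior midline. Protection meant absence of any clonic spasm lasting ≥5 s; scored as protected/tested.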

Escherichia coli [3] = assay: Antibacterial activity against Escherichia coli ATCC 25922 after 24 to 48 hrs by twofold serial dilution method; assay type: functional
Summary of the method: (§1)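 Broth microdilution in Müller–Hinton broth. DMSO stocks at 800 were diluted twofold from 400 down to 6.25. Wells received 10^6 CFU/mL bacterial suspension and were incubated at 36 °C for 24–48 h, with controls. MIC was read per well. Duplicate assays; run only for compounds giving inhibition zones ≥14 mm.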

Trichophyton rubrum = assay: Antifungal activity against Trichophyton rubrum isolate after 72 hrs by twofold serial dilution method; assay type: functional, organism-based
Micrococcus luteus [4] = assay: Antibacterial activity against Micrococcus luteus ATCC 21881 after 24 to 48 hrs by twofold serial dilution method; assay type: functional; summary of the method: as §1
Aspergillus fumigatus = assay: Antifungal activity against Aspergillus fumigatus isolate at 1 mg/mL after 7 days by agar diffusion method; assay type: functional; details: 168 h, read-out: Diameter of inhibition zone
Summary of the method: (§2)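 Agar disc diffusion: 5 mm sterile paper discs soaked in 1 mg/mL test solution in DMSO were placed on agar seeded with the organism, in triplicate, with a DMSO-only control. Bacterial plates were incubated at 37 °C for 24 h and fungal plates for 7 days. Read-out was the average inhibition-zone diameter in mm. Fungi were clinical isolates.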

Aspergillus niger = assay: Antifungal activity against Aspergillus niger isolate after 72 hrs by twofold serial dilution method; assay type: functional, organism-based
Pseudomonas aeruginosa [5] = assay: Antibacterial activity against Pseudomonas aeruginosa ATCC 27853 after 24 to 48 hrs by twofold serial dilution method; assay type: functional; summary of the method: as §1
Candida albicans = assay: Antifungal activity against Candida albicans isolate at 1 mg/mL after 7 days by twofold serial dilution method; assay type: functional; details: 168 h, read-out: Diameter of inhibition zone
Escherichia coli [6] = assay: Antibacterial activity against Escherichia coli ATCC 25922 at 1 mg/mL after 24 hrs by agar diffusion method; assay type: functional; details: ATCC 25922, 24 h, read-out: Diameter of inhibition zone; summary of the method: as §2
Bacillus subtilis [7] = assay: Antibacterial activity against Bacillus subtilis NRRL B-14819 at 1 mg/mL after 24 hrs by agar diffusion method; assay type: functional; details: read-out: Diameter of inhibition zone; summary of the method: as §2
Klebsiella pneumoniae [8] = assay: Antibacterial activity against Klebsiella pneumoniae isolate after 24 to 48 hrs by twofold serial dilution method; assay type: functional; summary of the method: as §1
Micrococcus luteus [9] = assay: Antibacterial activity against Micrococcus luteus ATCC 21881 at 1 mg/mL after 24 hrs by agar diffusion method; assay type: functional; details: ATCC 21881, 24 h, read-out: Diameter of inhibition zone; summary of the method: as §2
Staphylococcus aureus [10] = assay: Antibacterial activity against Staphylococcus aureus ATCC 6538 at 1 mg/mL after 24 hrs by agar diffusion method; assay type: functional; details: ATCC 6538, 24 h, read-out: Diameter of inhibition zone; summary of the method: as §2
Staphylococcus aureus [11] = assay: Antibacterial activity against Staphylococcus aureus ATCC 6538 after 24 to 48 hrs by twofold serial dilution method; assay type: functional; summary of the method: as §1
Pseudomonas aeruginosa [12] = assay: Antibacterial activity against Pseudomonas aeruginosa ATCC 27853 at 1 mg/mL after 24 hrs by agar diffusion method; assay type: functional; details: ATCC 27853, 24 h, read-out: Diameter of inhibition zone; summary of the method: as §2
Bacillus subtilis [13] = assay: Antibacterial activity against Bacillus subtilis NRRL B-14819 after 24 to 48 hrs by twofold serial dilution method; assay type: functional; summary of the method: as §1
Pichia kudriavzevii = assay: Antifungal activity against Candida krusei isolate after 72 hrs by twofold serial dilution method; assay type: functional, organism-based
Klebsiella pneumoniae [14] = assay: Antibacterial activity against Klebsiella pneumoniae isolate at 1 mg/mL after 24 hrs by agar diffusion method; assay type: functional; details: read-out: Diameter of inhibition zone; summary of the method: as §2
Candida tropicalis = assay: Antifungal activity against Candida tropicalis isolate after 72 hrs by twofold serial dilution method; assay type: functional, organism-based

| Compound | Activity (Mus musculus [1]) [%] | Activity (Mus musculus [2]) [%] | MIC (Escherichia coli [3]) [µg/mL] | Activity (Trichophyton rubrum) | MIC (Micrococcus luteus [4]) [µg/mL] | zone of inhibition at 1000 µg/mL (Aspergillus fumigatus) [mm] | Activity (Aspergillus niger) | MIC (Pseudomonas aeruginosa [5]) [µg/mL] | zone of inhibition at 1000 µg/mL (Candida albicans) [mm] | zone of inhibition at 1000 µg/mL (Escherichia coli [6]) [mm] | zone of inhibition at 1000 µg/mL (Bacillus subtilis [7]) [mm] | MIC (Klebsiella pneumoniae [8]) [µg/mL] | zone of inhibition at 1000 µg/mL (Micrococcus luteus [9]) [mm] | zone of inhibition at 1000 µg/mL (Staphylococcus aureus [10]) [mm] | MIC (Staphylococcus aureus [11]) [µg/mL] | zone of inhibition at 1000 µg/mL (Pseudomonas aeruginosa [12]) [mm] | MIC (Bacillus subtilis [13]) [µg/mL] | Activity (Pichia kudriavzevii) | zone of inhibition at 1000 µg/mL (Klebsiella pneumoniae [14]) [mm] | Activity (Candida tropicalis) |
| --- | --- | --- | --- | --- | --- | --- | --- | --- | --- | --- | --- | --- | --- | --- | --- | --- | --- | --- | --- | --- |
| OC(Cn1nnc(-c2ccccc2)n1)c1ccc(Cl)cc1 (configuration not stated) | 0 | 0 | – | – | – | – | – | – | – | – | – | – | – | – | – | – | – | – | – | – |
| O=C(COC(Cn1nnnc1Cc1ccccc1)c1ccc(Cl)cc1)NNC(=S)Nc1ccc(Cl)cc1 (configuration not stated) | – | – | ≥ 200 | inactive | ≥ 200 | ≥ 14 | inactive | ≥ 200 | ≥ 14 | ≥ 14 | ≥ 14 | ≥ 200 | ≥ 14 | ≥ 14 | 100 (≈ 180 µM) | ≥ 14 | ≥ 200 | inactive | ≥ 14 | inactive |
| O=C(COC(Cn1nnnc1Cc1ccccc1)c1ccc(Cl)cc1)NNC(=S)Nc1ccccc1 (configuration not stated) | – | – | 100 (≈ 192 µM) | inactive | 100 (≈ 192 µM) | ≥ 14 | inactive | ≥ 200 | ≥ 14 | ≥ 14 | ≥ 14 | ≥ 200 | ≥ 14 | ≥ 14 | 100 (≈ 192 µM) | ≥ 14 | ≥ 200 | inactive | ≥ 14 | inactive |
| CCOC(=O)COC(Cn1nnc(-c2ccccc2)n1)c1ccc(Cl)cc1 (configuration not stated) | – | – | ≥ 200 | inactive | ≥ 200 | ≥ 14 | inactive | ≥ 200 | ≥ 14 | ≥ 14 | ≥ 14 | ≥ 200 | ≥ 14 | ≥ 14 | 100 (≈ 259 µM) | ≥ 14 | ≥ 200 | inactive | ≥ 14 | inactive |
| NNC(=O)COC(Cn1nnc(-c2ccccc2)n1)c1ccc(Cl)cc1 (configuration not stated) | – | – | ≥ 200 | inactive | ≥ 200 | – | inactive | ≥ 200 | – | – | – | ≥ 200 | – | – | 100 (≈ 268 µM) | – | ≥ 200 | inactive | – | inactive |
| O=C(COC(Cn1nnc(-c2ccccc2)n1)c1ccc(Cl)cc1)N/N=C/c1ccc(Cl)cc1 (configuration not stated) | – | – | 100 (≈ 202 µM) | inactive | 100 (≈ 202 µM) | ≥ 14 | inactive | ≥ 200 | ≥ 14 | ≥ 14 | ≥ 14 | ≥ 200 | ≥ 14 | ≥ 14 | 50 (≈ 101 µM) | ≥ 14 | 50 (≈ 101 µM) | inactive | ≥ 14 | inactive |
| Clc1ccc(/C=C/n2nnc(-c3ccccc3)n2)cc1 | – | – | 100 (≈ 354 µM) | inactive | ≥ 200 | ≥ 14 | inactive | ≥ 200 | ≥ 14 | ≥ 14 | ≥ 14 | ≥ 200 | ≥ 14 | ≥ 14 | 100 (≈ 354 µM) | ≥ 14 | ≥ 200 | inactive | ≥ 14 | inactive |
| O=C(COC(Cn1nnnc1Cc1ccccc1)c1ccc(Cl)cc1)N/N=C/c1ccc(Cl)cc1 (configuration not stated) | 50 | 50 | 100 (≈ 196 µM) | inactive | 100 (≈ 196 µM) | ≥ 14 | inactive | ≥ 200 | ≥ 14 | ≥ 14 | ≥ 14 | ≥ 200 | ≥ 14 | ≥ 14 | 100 (≈ 196 µM) | ≥ 14 | 100 (≈ 196 µM) | inactive | ≥ 14 | inactive |
| CC1(C)S[C@@H]2[C@H](NC(=O)[C@H](N)c3ccccc3)C(=O)N2[C@H]1C(=O)O.O.O.O [AMPICILLIN TRIHYDRATE] | – | – | 6.25 | – | 12.5 | – | – | 12.5 | – | – | – | 12.5 | – | – | 6.25 | – | 12.5 | – | – | – |
| O=C(O)COC(Cn1nnc(-c2ccccc2)n1)c1ccc(Cl)cc1 (configuration not stated) | – | – | ≥ 200 | inactive | ≥ 200 | ≥ 14 | inactive | ≥ 200 | ≥ 14 | ≥ 14 | ≥ 14 | ≥ 200 | ≥ 14 | ≥ 14 | 100 (≈ 279 µM) | ≥ 14 | 100 (≈ 279 µM) | inactive | ≥ 14 | inactive |
| Clc1ccc(C(Cn2nnc(-c3ccccc3)n2)OCc2nnc(Nc3ccccc3)o2)cc1 (configuration not stated) | – | – | 25 (≈ 52.8 µM) | inactive | 100 (≈ 211 µM) | ≥ 14 | inactive | 100 (≈ 211 µM) | ≥ 14 | ≥ 14 | ≥ 14 | 100 (≈ 211 µM) | ≥ 14 | ≥ 14 | 12.5 (≈ 26.4 µM) | ≥ 14 | 50 (≈ 106 µM) | inactive | ≥ 14 | inactive |
| Cc1cc(C)n(C(=O)COC(Cn2nnc(-c3ccccc3)n2)c2ccc(Cl)cc2)n1 (configuration not stated) | 0 | 0 | 50 (≈ 114 µM) | inactive | 50 (≈ 114 µM) | ≥ 14 | inactive | 100 (≈ 229 µM) | ≥ 14 | ≥ 14 | ≥ 14 | 100 (≈ 229 µM) | ≥ 14 | ≥ 14 | 12.5 (≈ 28.6 µM) | ≥ 14 | 25 (≈ 57.2 µM) | inactive | ≥ 14 | inactive |
| Sc1nnc(COC(Cn2nnc(-c3ccccc3)n2)c2ccc(Cl)cc2)o1 (configuration not stated) | 0 | 33 | 25 (≈ 60.3 µM) | inactive | 50 (≈ 121 µM) | ≥ 14 | inactive | 50 (≈ 121 µM) | ≥ 14 | ≥ 14 | ≥ 14 | 100 (≈ 241 µM) | ≥ 14 | ≥ 14 | 6.25 (≈ 15.1 µM) | ≥ 14 | 25 (≈ 60.3 µM) | inactive | ≥ 14 | inactive |
| Sc1nnc(COC(Cn2nnc(-c3ccccc3)n2)c2ccc(Cl)cc2)n1-c1ccc(Cl)cc1 (configuration not stated) | – | – | 100 (≈ 191 µM) | inactive | 100 (≈ 191 µM) | ≥ 14 | inactive | ≥ 200 | ≥ 14 | ≥ 14 | ≥ 14 | 100 (≈ 191 µM) | ≥ 14 | ≥ 14 | 25 (≈ 47.7 µM) | ≥ 14 | 50 (≈ 95.3 µM) | inactive | ≥ 14 | inactive |
